Key:
[1] = system: integrin αvβ3/αvβ5 in xenografted U87MG glioma and human colon cancer tissues; experiment: Tumor tissue staining: blocking and RGD-specificity experiments; conditions: 100 μM; for Staining of tumor tissues (RGD specificity): xenografted U87MG glioma and human colon cancer tissues, same conditions
How it was run: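 Sections were frozen, acetone-fixed U87MG xenograft slices (5 μm) or deparaffinized, rehydrated human colon cancer slides. They were blocked with 10% goat serum (30 min, 37 °C), then incubated with 100 μM test compound for 1 h at RT, with or without 10 mM c(RGDfK)2 as blocker. After three PBS washes and DAPI mounting, ≥15 random fields per section were scored. Fluorescent area was given as % of total, mean ± standard deviation.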

[2] = system: integrin αvβ3/αvβ5 in xenografted U87MG glioma tissues; parameters: species or system human; conditions: xenografted U87MG glioma slices, 1 h incubation, tested at 0.1-100 μM
How it was run: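 U87MG xenografts were snap-frozen in OCT and cut into 5 μm slices. Slices were fixed in ice-cold acetone for 10 min and air-dried for 20 min, then incubated for 1 h with test compound at 0.1, 1.0, 10, 20, 50 or 100 μM. After three PBS washes and DAPI mounting, images were taken at 200× with equal exposure. Fluorescent area was given as % of total area against concentration.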

[3] = system: integrin αvβ3/αvβ5 in xenografted U87MG glioma tissues; parameters: species or system human; conditions: peptide 100 μM, antibody 2.5 μg/mL, 5-120 min
How it was run: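 Frozen 5 μm slices of U87MG xenograft were fixed in ice-cold acetone for 10 min and air-dried at RT. They were incubated with 100 μM test compound at RT for 5, 15, 30, 60, 90 or 120 min, PBS-washed three times and mounted with DAPI medium. The antibody arm used 10% goat serum (30 min, 37 °C), then rabbit anti-integrin β3 (2.5 μg/mL) for the same times, then Cy3 goat anti-rabbit (1:100, 1 h). Images at 200× with equal exposure; positive area as % of total plotted against time.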

[4] = system: integrin αvβ3/αvβ5 in human carcinoma tissues; experiment: Tumor tissue staining kinetics, time dependence, human carcinoma tissues; conditions: 50 μM, 5-90 min
[5] = system: integrin αvβ3/αvβ5 in human carcinoma tissues; experiment: Tumor tissue staining, concentration dependence, human carcinoma tissues
How it was run: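 Human colon, squamous cell lung and gastric carcinoma slices (5 μm) were deparaffinized in xylene and rehydrated through graded alcohols. They were stained for 1 h with test compound at […], PBS-washed three times and mounted with DAPI medium. Images at 200× with equal exposure and equal brightness/contrast adjustment. Positive staining area was expressed as % of total area and plotted against concentration.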

Row | Substance | Staining of tumor tissues (RGD specificity) [1] | Concentration range in which tissues were well stained [2] [µM] | Incubation time to achieve maximal fluorescent intensity [3] [min] | Staining of xenografted U87MG glioma tissues in the absence of blocker ([1]; 1 h, room temperature) | Incubation time for positive staining of colon cancer tissues [4] [min] | Minimal concentration for positive staining of colon carcinoma ([5]; human colon carcinoma slices, 1 h incubation, tested at 1-50 μM) [µM] | Staining of gastric carcinoma tissue ([5]; human gastric carcinoma tissue, 1-50 μM) | Concentration needed to achieve adequate fluorescence staining ([5]; human squamous cell lung cancer tissues, 1 h incubation) [µM]
1 | FITC-E[c(RGDfK)]2 (bicyclic or more) [FITC-RGD2] | positively stained | – | – | – | – | – | – | –
2 | FITC-Glu[cyclo[Arg-Gly-Asp-D-Phe-Lys(SAA-PEG2-(1,2,3-triazole)-1-yl-4-methylamide)]]2 (bicyclic or more) [FITC-Galacto-RGD2] | positively stained | 10 to 100 | ≤ 30 | successfully stained | ≤ 15 | ~5 | little staining | > 25
3 | FITC-PEG4-E[PEG4-c(RGDfK)]2 (bicyclic or more) [FITC-3P-RGD2] | positively stained | – | – | – | – | – | – | –

Reference: PMC4240344 (Bioconjugate Chemistry, 2014)
